The target in experiment [1] is GABA-A receptor; anion channel. Nature of the experiment: In vitro inhibition of 3[H]Diazepam binding to Benzodiazepine receptor from rat cerebral cortical membranes. It is filed as cell membranes, Membrane. The essentials:
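Rat cerebral cortex (decapitation) homogenized in 50 mM Tris-HCl pH 7.4, spun 20000g 20 min at 4 °C, washed three times, resuspended in 50 volumes buffer. Incubated with [3H]diazepam (final 2 nM) at 4 °C for 120 min, then filtered on GF/B with ice-cold buffer washes. Nonspecific binding taken with 10 μM flunitrazepam. IC50 from Hill plots, at least six inhibitor concentrations, mean of three or more experiments.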

In experiment [2] the target is GABA-A receptor; anion channel. Description: In vitro inhibition of 3[H]Diazepam binding to Benzodiazepine receptor from rat cerebral cortical membranes; value ranges from 4-12 nM. It is filed as cell membranes, Membrane.

The values below come from ChEMBL document CHEMBL1125077, “Synthetic and computer-assisted analyses of the pharmacophore for the benzodiazepine receptor inverse agonist site” (J Med Chem, 1990).

Each structure is given as a SMILES string.

For `CCOC(=O)c1cc2c3ccccc3c(N=O)c-2c[nH]1`, the IC50 (usually the point on the concentration scale where inhibition reaches its midpoint) in experiment [1] came to 5000 nM.

In experiment [1], `COC(=O)c1cc2c3ccccc3n3c(=O)ccc(n1)c23` yielded a half-maximal inhibitory concentration (IC50) of 100 nM. In experiment [1], `CC(C)(C)OC(=O)c1cc2c3ccccc3nc-2c[nH]1` came in with a half-maximal inhibitory concentration (IC50) of 10 nM.

In experiment [1], `CCOC(=O)c1cc2c(cn1)[nH]c1ccccc12` yielded an IC50 of 5 nM. On the same count and under the same terms, next, `CCc1nc(C(=O)OC)cc2c1[nH]c1ccccc12`: 7540 nM; `CC(C)Oc1cc2c(cn1)[nH]c1ccccc12`: 500 nM.

The molecule `CCCCOc1cc2c(cn1)[nH]c1ccccc12` registered an IC50 in experiment [1] of 98 nM. On the same count and under the same terms, for `CCCC(=O)c1cc2c(cn1)[nH]c1ccccc12` the value was 2.8 nM; for `CCCCc1cc2c(cn1)[nH]c1ccccc12`, 245 nM; for `c1ccc2c(c1)[nH]c1c2ccc2[nH]c3ccccc3c21`, 1970 nM. Take `S=C=Nc1cc2c3ccccc3nc-2c[nH]1`: in experiment [2], the IC50 came out at 4 nM. Regarding `CCOC(=O)c1cc2c(cn1)sc1ccccc12`, in experiment [1], the half-inhibitory concentration (IC50) turned out to be 1700 nM. Regarding `Cc1ccc2c(c1)[nH]c1c3c4ccccc4nc-3c[nH]c12`, the IC50 in experiment [1] came to 10 nM. Molecule `CCOC(=O)c1cc2c(cn1)Cc1ccccc1-2` returned a half-maximal inhibitory concentration (IC50) in experiment [1] of 680 nM. The molecule `CCOC(=O)c1cc2c(cn1)nc(O)c1ccccc12` gave a half-inhibitory concentration (IC50) in experiment [1] of 2400 nM. Turning to `CC(C)(C)COC(=O)c1cc2c3ccccc3nc-2c[nH]1`, in experiment [1], the concentration for half-maximal inhibition (IC50) worked out at 750 nM.

For `Cc1cccc2[nH]c3c4c5ccccc5nc-4c[nH]c3c12`, in experiment [1], the IC50 turned out to be 6860 nM. Against the preceding molecule, the IC50 is about 9.1-fold higher.

In the case of `CCOC(=O)c1cc2c(cn1)oc1ccccc12`, in experiment [1], the 50% inhibitory concentration (IC50) amounted to 9200 nM. Take `COC(=O)c1cc2c3ccccc3n(C(C)=O)c2cn1`: the 50% inhibitory concentration (IC50) in experiment [1] was determined as 9 nM. In experiment [1], `C[n+]1cc2[nH]c3ccccc3c2c2[nH]c3ccccc3c21` had an IC50 of 4660 nM. In the case of `CCc1nc2c3ccccc3[nH]c2c2c1[nH]c1ccccc12`, the IC50 in experiment [1] worked out at 285 nM. Same read-out and setting: next, `COC(=O)c1cc2[nH]c3ccccc3c2cn1`: 653 nM; `Cc1nccc2c1[nH]c1ccccc12` [HARMAN]: 12400 nM.
